In all, about 2,500 compounds went through this assay and about 1,200 (48%) were called active. The set was probably picked from earlier hits. This is one part of the list. Unmarked numbers belong to inactive results.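 Rule for the calls: active = mean activation above the low control average plus 3 SD, as set in the primary screen (cut at about 12% in these data); inactive = the rest.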
These molecules were tested against Troponin I, cardiac muscle (Homo sapiens) + Troponin T, cardiac muscle (Homo sapiens) + Troponin C, slow skeletal and cardiac muscles (Homo sapiens) (UniProt P19429+P45379+P63316) (assay: calcium sensitizers of cardiac thin filaments – biochemical, IANBD-TnC fluorescence, triplicate, confirmation (AID 504383;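 note: 0% = DMSO at 0.472 mM calcium and 100% = DMSO at 2.9 mM calcium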)). Conditions: IANBD-labeled cardiac RTF, Ca2+ sensitivity fluorescence; at 7.2 µM; stronger effect = higher value; scaled from EC20 to saturating calcium; tested at EC20 calcium, 0.472 mM.
Summary of the method: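 Test system: labelled regulated thin filament protein complex. Dosing: single nominal compound dose of 7.2 µM. Benchmarks: EC20 and EC100 calcium wells. Read-out basis: fluorescence gain scaled between EC20 and EC100 calcium controls. Probe or stimulus: submaximal calcium at 0.472 mM (EC20). Technique: fluorescence. Times: 15 min compound exposure, 25 °C.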

Row | SMILES | activation
1 | Cn1cc(/C=C2\SC(=S)N(N3CCOCC3)C2=O)c2ccccc21 | 12.7% (active)
2 | S=C1NC2=C(CCCC2=C2SCCCS2)C(c2ccccc2)N1 (stereo not drawn) | 23.6% (active)
3 | O=C(NCc1ccc(Cl)cc1)C1CCN(c2cnccn2)CC1 | 68.5% (active)
4 | CCn1c(=O)c(C(=O)CN2CCCc3ccccc32)c(N)n(Cc2ccccc2)c1=O | 60% (active)
5 | COc1ccc2c(Cl)c(C(=O)N/N=C3\CCCC(=O)C3)sc2c1 | 47.6% (active)
6 | CS/C(=N\S(=O)(=O)c1cccs1)Nc1cccc(Cl)c1C | 61.5% (active)
7 | CCOC(=O)[C@H]1[C@H]2COc3ccccc3[C@@H]2N2C(=O)CN(Cc3ccc(C)cc3)C(=O)[C@@]12C | 8.95%
8 | COc1ccc2c(n1)Sc1nc3ccccc3nc1N2 | 6.52%
9 | COc1ccc(CCNC(=O)c2ccccc2OCc2c(C)noc2C)cc1 | 7.09%
10 | Cc1ccc(CCC(=O)Nc2cc(Cl)ccc2Cl)o1 | 7.16%
11 | c1ccc(CCC2=NCCn3cccc32)cc1 | 15.8% (active)
12 | O=C(Cn1c(C(F)(F)F)nc2ccccc21)NCCN1CCCC1 | -3.29%
13 | COCc1cc(C)n(CC(=O)Nc2ccccc2C(=O)OC)c(=O)c1C#N | 23.2% (active)
14 | CCC1C/C(=C\c2cc(OC)c(OC)cc2OC)C(=O)/C(=C/c2cc(OC)c(OC)cc2OC)C1 (stereo not drawn) | 21.3% (active)
15 | Cc1ccc(N=C2NC(=O)/C(=C/c3cn(C)c4ccccc34)S2)cc1C | 6.33%
16 | CC(=O)Nc1cccc(NC(=O)CSc2nnc(Cc3cccn3C)n2CCc2ccccc2)c1 | 2.51%
17 | COc1ccccc1-[n+]1c(C)cc(/C=C2\Sc3ccccc3N2C)cc1C | 12% (active)
18 | S=C(NCCCN1CCOCC1)Nc1ccc(-c2nc3ccccc3[nH]2)cc1 | 17% (active)
19 | COc1ccc(CN=C2NC(=O)CC(C(=O)Nc3ccc(F)cc3)S2)cc1 (stereo not drawn) | 10.2%
20 | CCOC(=O)C(CCCCCCC(NC(C)=O)(C(=O)OCC)C(=O)OCC)(NC(C)=O)C(=O)OCC | 9.57%
21 | O=C([O-])c1ccccc1-[n+]1c(-c2ccccc2)cc(-c2ccccc2)cc1-c1ccccc1 | 7.07%
22 | CC(C)NC(=S)N/N=C/c1sc(N2CCCCC2)nc1-c1cccs1 | 11.2%
23 | Cc1ccc(C)c(S(=O)(=O)N2CCCC2CNC(=O)C(=O)NC2CC2)c1 (stereo not drawn) | 5.98%
24 | CCCCOC(=O)Nc1nnc(C(C)C)s1 | 617% (active)

Row | SMILES | activation
25 | C=CCn1c(C)c(/C=C/c2cc[n+](C)cc2)c2ccccc21 | 38.7% (active)
26 | COc1ccc(NC(=O)Cc2ccccc2)cn1 | 9.43%
27 | Cn1cc(/C=C2\SC(=S)N(NC(=O)c3ccccc3)C2=O)c2ccccc21 | 40.9% (active)
28 | COc1ccc(CN2CNc3c(c(=O)n(C)c(=O)n3C)C2)cc1 | 14.9% (active)
29 | CCc1ccccc1NC(=S)NCc1cccn1C | 9.11%
30 | O=c1[nH]c2cc(C(F)(F)F)ccc2n1-c1cc(C(F)(F)F)ccc1O | 8.69%
31 | O=C(O)c1ccc(O)c(O)c1 | 7.5%
32 | Cc1ccccc1C1CC(=O)Oc2cc(O)ccc21 (stereo not drawn) | -1.84%
33 | COc1ccc(/C=C/C(=O)NC(=S)Nc2ccc(C(=O)O)cc2)cc1 | 55.3% (active)
34 | Cc1nc([N+](=O)[O-])c(Sc2nc3ccccc3n2C)n1Cc1ccccc1 | 46.8% (active)
35 | Cc1ccc(-n2nc(C)c(=O)c(-c3ccccc3)c2NC(=O)c2cccs2)cc1 | 11.8% (active)
36 | NC(=O)c1c(Nc2nc3c(F)cccc3s2)sc2c1CCCC2 | -1.65%
37 | O=C(c1cc(Cl)ccc1O)N1CCN(S(=O)(=O)c2cccs2)CC1 | 683% (active)
38 | CCOc1nc(OCC)c2[nH]c(C(=O)O)c(Br)c2n1 | 4.87%
39 | O=C(COC(=O)/C=C/c1ccc(Cl)cc1)NCCN1C(=O)CSC1=O | 4.03%
40 | NC(=O)c1ccccc1N/C=C/C(=O)c1ccc(Cl)cc1Cl | 19% (active)
41 | Cn1ncc2c(O/N=C(\N)c3ccc(C(F)(F)F)cc3)ncnc21 | 93.4% (active)
42 | O=C(O)CN1C(=O)c2cccc3c(Br)ccc1c23 | 89% (active)
43 | NC(=O)NNC1=Nc2cccc3cccc1c23 | 6.47%
44 | O=C1c2ccccc2-c2onc3c(N4CCN(CCO)CC4)cc(N4CCN(C(=O)c5ccco5)CC4)c1c23 | 7.32%
45 | COc1cccc2c1C(=O)c1c(O)c3c(c(O)c1C2=O)CC(O)(C(=O)CO)CC3OC1CC(N(C)C)C(O)C(C)O1 (stereo not drawn) | 211% (active)
46 | CS(=O)(=O)N(CC(=O)O)Cc1cccc(CN(CC(=O)O)S(C)(=O)=O)c1 | 9.58%
47 | Cc1ccc(-c2nc(NC(=O)CSc3cc(C)c4ccccc4n3)ns2)cc1 | 4.39%
48 | Nc1cccc2c1C(=O)N(c1ccccc1)C2=O | 7.13%

Row | SMILES | activation
49 | Cc1ccccc1NC(=S)Nc1ccc(Br)cc1 | 9.23%
50 | O=C(c1ccncc1)N(Cc1ccccc1)Cc1nc2ccccc2c(=O)[nH]1 | 9.24%
51 | Cc1ccc(C(=O)NN2C(=O)/C(=C/c3cccn3C)SC2=S)cc1 | 25.1% (active)
52 | CCOc1ccc(-n2c(SCC(=O)Nc3ccc(OC)cc3OC)nc3c(c2=O)SCC3)cc1 | 13.3% (active)
53 | CC(COC(=O)c1ccccc1)(COC(=O)c1ccccc1)/[N+]([O-])=C/c1ccccc1 | 32% (active)
54 | O=C(NC1CC1)c1cccc2c1C(=O)c1ccc(N3CCC(Cc4ccccc4)CC3)cc1S2(=O)=O | 0.64%
55 | CCCCN(C(=O)c1ccc2c(c1)OCCO2)c1c(N)n(CCCC)c(=O)[nH]c1=O | 3.97%
56 | O=C(NCCc1ccccc1)c1ccc(Cl)nc1 | 16.1% (active)
57 | O=C(Nc1ccccc1C(=O)N/N=C/c1ccco1)c1ccc(F)cc1 | 10.3%
58 | CCO[C@@H]1OC(C(=O)O)=C[C@H](c2coc3ccccc3c2=O)[C@H]1CCCO | 9.42%
59 | COc1cc(/C=C2\N=C3CCCCCN3C2=O)ccc1O | 4.57%
60 | O=C(O)CCCC(=O)Nc1ccc(C(=O)NCc2cccnc2)cc1 | 0.95%
61 | CCOc1ccc(N=C2NC(=O)S/C2=C\c2ccc(N(C)C)cc2)cc1 | 5340% (active)
62 | COC(=O)c1ccccc1NC(=O)[C@@H]1CCC(=O)N1C1OC(=O)c2c1ccc(OC)c2OC (stereo partly drawn) | 3.55%
63 | Cc1ncoc1C(=O)N1CCc2c([nH]c3ccccc23)C1C(C)(C)C (stereo not drawn) | 2.53%
64 | CCn1c(Cc2ccccc2)nnc1SCC(=O)OC(C)C | 11.8% (active)
65 | CCOc1cc(N2CCOCC2)c(OCC)cc1NC(=O)CCS(=O)(=O)c1ccc(Cl)cc1 | 72% (active)
66 | CCOC(=O)Cc1csc(NC(=O)c2sc3nc4cc(C)ccc4cc3c2N)n1 | 71.2% (active)
67 | Cc1ccc(NC(=O)COC(=O)/C=C/c2c(C)nn(-c3ccc(F)cc3)c2Cl)cc1F | 8%
68 | Cc1ccc(NC2OC(C(O)CO)C(O)C2O)cc1[N+](=O)[O-] (stereo not drawn) | 8.56%
69 | CCOC(=O)c1c(C)[nH]c(C2=NNC(=NC(C)COC)SC2)c1C (stereo not drawn) | 81% (active)
70 | Cn1cc(/C=C/c2cc[n+](C)cc2)c2cc(Cl)ccc21 | 3.84%
71 | CCN1C(=O)/C(=C/c2ccc(N3CCCC3)cc2)NC1=S | 7.36%
72 | O=C(NCc1nnc(SCC(=O)N2CCCCCC2)o1)c1ccco1 | 28.5% (active)

Row | SMILES | activation
73 | CSc1ccc(C2NC(=O)c3c(sc4c3CCN(C)C4)N2)cc1 (stereo not drawn) | 22.9% (active)
74 | Cc1cc(S(=O)(=O)NC(C)C)ccc1OCC(=O)NCc1ccccc1 | 3.1%
75 | Nc1nc2ccccc2n1CCOc1ccc(Br)cc1 | 12.1% (active)
76 | CCOC(=O)/C(C#N)=C/c1ccc(N2CCN(Cc3ccccc3)CC2)cc1 | 285% (active)
77 | Cc1ccc(NC(=O)CC2SC3=NCCCN3C2=O)c(C)c1 (stereo not drawn) | 9.67%
78 | Nc1c(C(=O)Nc2ccc(S(=O)(=O)N3CCCC3)cc2)sc2nc3ccc(OC(F)(F)F)cc3cc12 | 11.7% (active)
79 | CCN(CC)c1ccc2cc(-c3nnc(-c4ccccc4)o3)c(=O)oc2c1 | 232% (active)
80 | O=C(NCC1CCCO1)c1cccc2c1C(=O)c1ccc(N3CCC(Cc4ccccc4)CC3)cc1S2(=O)=O (stereo not drawn) | 4.73%
81 | Cc1ccc(-c2nc3sc(C#N)c(N)n3c(=O)c2C#N)cc1 | 6.97%
82 | O=C(COC(=O)c1ccc(O)cc1)Nc1ccc2c(c1)OCCO2 | 78.5% (active)
83 | CCOc1cc(C2C(C#N)=C(N)OC(C)=C2C(C)=O)cc(Br)c1O (stereo not drawn) | 213% (active)
84 | CN1CCCC(OC(=O)c2ccccc2Br)C1 (stereo not drawn) | 67% (active)
85 | Cn1nc(C(F)(F)F)c(-c2ccc(Br)cc2)c1NC(=O)c1ccco1 | 6.3%
86 | CCN(CC)c1nc2ccccc2nc1C(C#N)C(=O)NCCc1ccccc1 (stereo not drawn) | 532% (active)
87 | NC(=O)NC(Cc1ccccc1)C(=O)NCC1(N2CCCCC2)CCCCC1 (stereo not drawn) | 9.4%
88 | Cc1cc(C)nc(NC(=O)c2ccc(Cl)c(Cl)c2)n1 | 12.3% (active)
89 | O=C(Cn1ncc2c3ccccc3n(Cc3cccc(Cl)c3)c2c1=O)NCC1CCCO1 (stereo not drawn) | 5.86%
90 | COc1ccc(NC(=O)c2cc(C)on2)cc1OC | 6.63%
91 | C#CCOCCOCCOCCNc1nc(N2CCN(C(=O)Cn3cc(CCCCN)nn3)CC2)nc(N2CCN(C(=O)Cn3cc(CC(C)O)nn3)CC2)n1 (stereo not drawn) | 5.79%
92 | CCOc1ccc2cc(/C=C/C(=O)c3ccco3)c(Cl)nc2c1 | 4.88%
93 | COc1ccc(-n2c(C)cc(/C=C3\SC(=S)NC3=O)c2C)cc1 | 8.15%
